We go through 17 compounds from ChEMBL document CHEMBL4680100, “Revisiting the SAR of the Antischistosomal Aryl Hydantoin (Ro 13-3978)” (J Med Chem, 2016).

The nature of data set [1]: Octanol/water partition coefficient, logD of the compound at pH 7.4 by HPLC analysis.
Data set [2] addresses Albumin (Homo sapiens, UniProt P02768). The data set can be described thus: Protein binding in immobilized human serum albumin by HPLC analysis. In kind it is ADME. The note with it: isolated protein. The method in brief: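 Binding estimated from gradient HPLC retention on a human albumin column, correlated against standard compounds of known protein binding.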
Data set [3] can be described thus: Kinetic solubility of the compound in 0.01 M HCl at pH 2 by nephelometry. In kind it is physicochemical. The note with it: read-out: Kinetic_solubility.
Data set [4] is described as follows: Kinetic solubility of compound at pH 6.5 phosphate buffer by nephelometry. The note with it: read-out: Kinetic_solubility. In kind it is physicochemical.
Data set [5] is described as follows: Intrinsic clearance in human liver microsome in presence of NADPH-regenerating system incubated over 60 mins by LC-MS analysis. The conditions noted are these: microsomes, 1 h.
The nature of data set [6]: Intrinsic clearance in mouse liver microsome in presence of NADPH-regenerating system incubated over 60 mins by LC-MS analysis. The note with it: microsomes, 1 h.
For data set [7], the system named is Schistosoma mansoni. The data set can be described thus: Antischistosomal activity against Schistosoma mansoni infected in NMRI mouse assessed as reduction in total worm burden at 100 mg/kg, po administered as single dose starting on day 49 post-infection and measured at 28 days post treatment relative to control. In kind it is functional. More on the design: scale not given: the % may be the effect or the level left. The conditions noted are these: time 28 day. The essentials:
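S. mansoni-infected NMRI mice treated on day 49 post-infection with a single oral dose, dissolved or suspended in 7% v/v Tween 80, 3% v/v ethanol (10 mL/kg), five mice per group. Sacrificed and dissected 28 d post-treatment; worms counted to give total worm burden reduction versus untreated controls. Kruskal–Wallis test on medians, treatment versus control.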

The test system of data set [8] is L6. The data set can be described thus: Cytotoxicity against rat L6 cells assessed as reduction in cell viability at up to 30 uM. In kind it is cell-based.
The target in data set [9] is T1, Androgen receptor (Homo sapiens, UniProt P10275).
T1 sequence (P10275 whole entry): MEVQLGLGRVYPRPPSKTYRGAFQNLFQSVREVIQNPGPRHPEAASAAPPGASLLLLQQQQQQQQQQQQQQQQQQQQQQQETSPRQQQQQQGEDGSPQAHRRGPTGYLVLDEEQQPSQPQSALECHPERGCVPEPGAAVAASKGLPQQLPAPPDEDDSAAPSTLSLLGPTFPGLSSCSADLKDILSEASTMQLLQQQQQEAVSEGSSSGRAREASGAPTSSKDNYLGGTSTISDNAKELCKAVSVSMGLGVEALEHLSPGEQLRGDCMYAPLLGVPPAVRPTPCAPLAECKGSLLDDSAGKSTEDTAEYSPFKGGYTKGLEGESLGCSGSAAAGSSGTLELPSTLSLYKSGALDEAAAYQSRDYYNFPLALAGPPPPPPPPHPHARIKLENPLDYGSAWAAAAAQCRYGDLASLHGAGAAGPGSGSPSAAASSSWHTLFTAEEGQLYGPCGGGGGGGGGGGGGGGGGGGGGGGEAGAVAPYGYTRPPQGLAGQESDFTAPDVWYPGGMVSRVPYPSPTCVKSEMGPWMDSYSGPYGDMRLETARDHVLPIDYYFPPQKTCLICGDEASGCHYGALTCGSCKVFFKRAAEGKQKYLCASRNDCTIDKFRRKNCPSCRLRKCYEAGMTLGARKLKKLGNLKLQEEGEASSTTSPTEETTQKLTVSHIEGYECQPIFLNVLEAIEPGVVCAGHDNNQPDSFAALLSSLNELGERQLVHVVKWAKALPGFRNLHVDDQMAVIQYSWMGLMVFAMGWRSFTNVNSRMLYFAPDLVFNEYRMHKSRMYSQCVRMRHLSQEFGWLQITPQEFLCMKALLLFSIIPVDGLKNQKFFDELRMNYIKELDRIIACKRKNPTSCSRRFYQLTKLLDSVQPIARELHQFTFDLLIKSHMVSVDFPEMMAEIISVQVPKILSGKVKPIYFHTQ

In brackets after ≈: the same amount, converted by molar mass.

By logD is commonly meant lipophilicity at a set pH, counting ionised and neutral species. As usually defined, the IC50 is the concentration that inhibits the measured activity by half.

Sequence of Albumin (P02768 whole entry): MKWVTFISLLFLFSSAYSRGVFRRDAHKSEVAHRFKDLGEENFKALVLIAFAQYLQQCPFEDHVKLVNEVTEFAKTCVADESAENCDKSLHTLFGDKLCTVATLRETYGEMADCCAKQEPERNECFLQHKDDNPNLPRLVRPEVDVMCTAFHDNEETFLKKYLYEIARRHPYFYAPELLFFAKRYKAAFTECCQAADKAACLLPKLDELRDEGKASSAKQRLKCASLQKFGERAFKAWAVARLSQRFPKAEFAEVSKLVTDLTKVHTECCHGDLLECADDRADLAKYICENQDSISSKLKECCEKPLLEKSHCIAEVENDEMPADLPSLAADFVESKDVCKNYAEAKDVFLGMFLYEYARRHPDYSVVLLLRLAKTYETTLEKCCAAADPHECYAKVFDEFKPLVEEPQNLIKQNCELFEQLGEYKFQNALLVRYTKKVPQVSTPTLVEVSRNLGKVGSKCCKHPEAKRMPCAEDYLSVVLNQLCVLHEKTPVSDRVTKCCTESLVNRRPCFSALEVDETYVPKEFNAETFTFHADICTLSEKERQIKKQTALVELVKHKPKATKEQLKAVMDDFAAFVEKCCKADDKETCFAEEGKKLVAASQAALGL

`CC(C)(NC(=O)Nc1ccc(F)c(C(F)(F)F)c1)C(=O)O` showed a log distribution coefficient (logD) in data set [1] of 1.1. The compound further gave a PPB in data set [2] of 94.3%. For the same compound, the solubility kinetic is 25 µg/mL (≈ 81.1 µM) in data set [3] and greater than 100 µg/mL in [4]. Further, the CLH in data set [5] and in [6] was less than 7 µL/min/mg in each case. The Activity is 67% in data set [7] and “Non-Toxic” in [8]. In data set [9], the midpoint of inhibition, the IC50, lay at 3.1 µM.
In data set [1], `CC1(C)NC(=O)N(Cc2ccc(F)c(C(F)(F)F)c2)C1=O` displayed a logD of 2.9. In addition, the PPB in data set [2] was 82.1%. Also, the figures for the solubility kinetic in data set [3] and in data set [4] were 50 µg/mL (≈ 164 µM) and greater than 100 µg/mL, respectively. For the same compound, the CLH in data set [5] is 17 µL/min/mg; in [6], 11 µL/min/mg. In addition, the Activity in [7] is reported as 56%; in data set [8], “Non-Toxic”. Further, the IC50 in data set [9] worked out at 4.2 µM.
In data set [1], `O=C1NC2(CCCCC2)C(=O)N1c1ccc(F)c(C(F)(F)F)c1` showed a logD of 3.5. In data set [2], this compound displayed a PPB of 74.9%. Besides, the solubility kinetic in [3] and in [4] was 3.1 µg/mL (≈ 9.39 µM) each time. In addition, the CLH was 25 µL/min/mg in data set [5] and 122 µL/min/mg in [6]. The Activity is on record as 42% in data set [7] and “Non-Toxic” in data set [8]. The IC50 in data set [9] is 4.2 µM.
In turn, `CC1(C)NC(=O)C(c2ccc(F)c(C(F)(F)F)c2)C1=O` (stereo not drawn) showed a log distribution coefficient (logD) in data set [1] of 0.5. This compound also had a PPB in data set [2] of 93.3%. Besides, the solubility kinetic in data set [3] is 25 µg/mL (≈ 86.4 µM); in data set [4], greater than 100 µg/mL. In addition, the CLH in data set [5] and in data set [6] was less than 7 µL/min/mg in each case. For the same compound, the Activity in [7] is reported as 0%; in data set [8], “Non-Toxic”. The same compound returned an IC50 in data set [9] greater than 10 µM.
`CC1(C)C(=O)N(c2ccc(F)c(C(F)(F)F)c2)C(=O)N1CC#N` yielded a log distribution coefficient (logD) in [1] of 3.4. In data set [2], this compound came in with a PPB of 48.2%. Besides, the solubility kinetic in data set [3] and in data set [4] was 25 µg/mL (≈ 75.9 µM) in each case. Moreover, the values for the Activity in data set [7] and in [8] were 91% and “Non-Toxic”, respectively. This compound also displayed a half-inhibitory concentration (IC50) in data set [9] of 0.29 µM.
In turn, `CC1(C)CNC(=O)N(c2ccc(F)c(C(F)(F)F)c2)C1=O` came in with a logD in [1] of 2.5. In data set [2], this compound came in with a PPB of 21.5%. Besides, the solubility kinetic in data set [3] and in data set [4] was 12.5 µg/mL (≈ 41.1 µM) in each case. Also, the results for the CLH in [5] and in data set [6] were 9 µL/min/mg and 15 µL/min/mg, respectively. For the same compound, the Activity in [7] is 19%; in data set [8], “Non-Toxic”. In data set [9], half-maximal inhibition (IC50) was put at 6.9 µM.
On to `CC1(C)CN(c2ccc(F)c(C(F)(F)F)c2)C(=O)N1`, for which the log distribution coefficient (logD) in data set [1] came out at 3.2. The compound further returned a PPB in data set [2] of 78.3%. For the same compound, the solubility kinetic in [3] and in data set [4] was 12.5 µg/mL (≈ 45.3 µM) each time. Also, the CLH in data set [5] was less than 7 µL/min/mg; in data set [6], 30 µL/min/mg. For the same compound, the Activity is 59% in data set [7] and “Non-Toxic” in data set [8]. Further, the half-maximal inhibitory concentration (IC50) in data set [9] stood at 8.1 µM.
In the case of `O=C1C2CCCN2C(=O)N1c1ccc(F)c(C(F)(F)F)c1` (stereo not drawn), in [1], the logD is 3. The compound further displayed a PPB in [2] of 46%. In addition, the solubility kinetic in [3] and in data set [4] was 25 µg/mL (≈ 82.7 µM) each time. Further, the CLH in data set [5] turned out to be 30 µL/min/mg; in data set [6] it was 144 µL/min/mg. Besides, the figures for the Activity in data set [7] and in [8] were 0% and “Non-Toxic”, respectively. This compound registered an IC50 in data set [9] of 3.5 µM.
As for `CC1(C)NC(=O)N(c2ccncc2)C1=O`, the PPB in data set [2] amounted to 6.7%. The solubility kinetic was 50 µg/mL (≈ 244 µM) in data set [3] and greater than 100 µg/mL in data set [4]. In addition, the CLH was less than 7 µL/min/mg in data set [5] and 11 µL/min/mg in data set [6]. Also, the Activity is recorded as 1.8% in data set [7] and “Non-Toxic” in data set [8]. This compound had a 50% inhibitory concentration (IC50) in data set [9] of 3.8 µM.
As to `CC1(C)C(=O)NC(=O)N1c1ccc(F)c(C(F)(F)F)c1`, the logD in data set [1] stood at 2.5. The compound further showed a PPB in [2] of 67.1%. Further, the solubility kinetic in [3] and in data set [4] was 25 µg/mL (≈ 86.1 µM) throughout. Moreover, the CLH in data set [5] and in data set [6] was less than 7 µL/min/mg in each case. Further, the Activity in data set [7] is recorded as 0%; in [8] it was “Non-Toxic”. 2.8 µM corresponded to half-maximal inhibition in data set [9] (IC50).
In turn, `CC1(C)CC(=O)N(c2ccc(F)c(C(F)(F)F)c2)C1=O` yielded a logD in data set [1] of 3.4. Moreover, in data set [2], the PPB amounted to 42.5%. Moreover, the solubility kinetic in data set [3] and in [4] was 12.5 µg/mL (≈ 43.2 µM) each time. Besides, the CLH turned out to be 11 µL/min/mg in [5] and 10 µL/min/mg in data set [6]. Moreover, the results for the Activity in data set [7] and in data set [8] were 42% and “Non-Toxic”, respectively. In data set [9], this compound came in with an IC50 of 0.91 µM.
`CC1(C)OC(=O)N(c2ccc(F)c(C(F)(F)F)c2)C1=O` showed a logD in data set [1] of 3.7. The PPB in data set [2] is 58.1%. In addition, the solubility kinetic in [3] and in data set [4] was 3.1 µg/mL (≈ 10.6 µM) each time. Besides, the CLH in data set [5] and in data set [6] was 12 µL/min/mg each time. For the same compound, the Activity in data set [7] was 11%; in [8] it was “Non-Toxic”. The compound also showed an IC50 in data set [9] of 2.1 µM.
`O=C1CNC(=O)N1c1ccc(F)c(C(F)(F)F)c1` gave a logD in data set [1] of 2. In data set [2], this compound registered a PPB of 43.6%. Besides, the solubility kinetic in data set [3] and in [4] was greater than 100 µg/mL in each case. Further, the CLH in [5] was less than 7 µL/min/mg; in data set [6], 13 µL/min/mg. Moreover, the Activity in data set [7] is reported as 0%; in data set [8], “Non-Toxic”. In [9], this compound displayed a half-maximal inhibitory concentration (IC50) of 0.26 µM.
In turn, `CC1(CO)NC(=O)N(c2ccc(F)c(C(F)(F)F)c2)C1=O` (stereo not drawn) returned a pH-dependent lipophilicity (logD) in data set [1] of 1.9. For the same compound, the PPB in data set [2] came out at 34.3%. Also, the solubility kinetic in data set [3] and in data set [4] was 25 µg/mL (≈ 81.6 µM) in each case. The CLH in [5] and in [6] was less than 7 µL/min/mg throughout. The Activity in [7] is reported as 0%; in data set [8] it was “Non-Toxic”. This compound had an IC50 in data set [9] of 4.8 µM.
`CC1(C)CC(=O)N(c2ccc(F)c(C(F)(F)F)c2)C(=O)N1` registered a logD in data set [1] of 2.4. In [2], this compound registered a PPB of 15%. The solubility kinetic in data set [3] and in data set [4] was 25 µg/mL (≈ 82.2 µM) in each case. In addition, the CLH in data set [5] and in data set [6] was less than 7 µL/min/mg throughout. In addition, the Activity is on record as 51% in data set [7] and “Non-Toxic” in data set [8]. This compound came in with a half-maximal inhibitory concentration (IC50) in [9] greater than 10 µM.
Regarding `CC1(C)NC(=O)N(c2ccc([N+](=O)[O-])c(C(F)(F)F)c2)C1=O` [NILUTAMIDE], in data set [1], the logD was found to be 3. This compound also registered a PPB in [2] of 70.3%. In addition, the solubility kinetic in [3] and in data set [4] was 50 µg/mL (≈ 158 µM) each time. For the same compound, the CLH in data set [5] and in [6] was less than 7 µL/min/mg in each case. In addition, the Activity in data set [7] is listed as 31%.
As to `O=C(C1CCCCC1)N1CC(=O)N2CCc3ccccc3C2C1` (stereo not drawn) [PRAZIQUANTEL], in [1], the logD came out at 3. Further, the solubility kinetic in data set [3] and in [4] was greater than 100 µg/mL in each case. Moreover, the Activity in data set [7] is given as 18%.
